We go through one molecule from ChEMBL document CHEMBL1255440, “An antimicrobial peptide that targets DNA repair intermediates in vitro inhibits Salmonella growth within murine macrophages” (Antimicrob Agents Chemother, 2010).

Activity calls are given as the source filed them. No cut-off for these calls is given here.

Data set [1] concerns Salmonella typhimurium. The experiment in a line: Antibacterial activity against 10 MOI Salmonella enterica subsp. enterica serovar Typhimurium G785 transfected with SOS-inducible beta-galactosidase reporter infected in mouse J774A1 cells assessed as SOS induction at 150 uM after 4 hrs postinfection. The class given is functional, J774.A1. A digest of the protocol: (§1)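 J774A.1 cells infected at MOI 10 with sulA promoter-lacZ reporter strain G785 using the gentamicin-protection protocol, treated with peptide (DMSO vehicle controls) plus 15 μg/ml gentamicin for 4 or 24 h. Released bacteria were plated for colony counts in parallel, and were incubated with 33 μM C12FDG (with 0.2 mM EDTA) in LB for 2 h at 37°C. Flow cytometry gave % fluorescein-positive among LPS-antibody-positive particles; Wilcoxon exact test.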

Data set [2] concerns Salmonella typhimurium. The experiment in a line: Antibacterial activity against 10 MOI Salmonella enterica subsp. enterica serovar Typhimurium G785 transfected with SOS-inducible beta-galactosidase reporter infected in mouse J774A1 cells assessed as bacterial number at 50 uM after 24 hrs postinfection. In kind it is functional, J774.A1. A digest of the protocol:
as §1

For data set [3], the system named is Salmonella typhimurium. The experiment in a line: Antibacterial activity against 10 MOI Salmonella enterica subsp. enterica serovar Typhimurium G785 transfected with SOS-inducible beta-galactosidase reporter infected in mouse J774A1 cells assessed as SOS induction at 100 uM after 24 hrs postinfection. In kind it is functional, J774.A1. The method, boiled down: as §1

In data set [4] the test system is Salmonella typhimurium. Description: Antibacterial activity against 10 MOI Salmonella enterica subsp. enterica serovar Typhimurium G785 transfected with SOS-inducible beta-galactosidase reporter infected in mouse J774A1 cells assessed as SOS induction at 150 uM after 24 hrs postinfection. In kind it is functional, J774.A1. The method, boiled down:
as §1

In data set [5] the test system is J774.A1. Description: Cytotoxicity against mouse J774A1 cells assessed as dead cells at 50 uM by propidium iodide assay. The class given is cell-based. The conditions noted are these: j774.a1, 50 µM. The method, boiled down: (§2)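 Cells seeded at 300,000/well and allowed to adhere, then given fresh DMEM with or without peptide for 24 h. Cells trypsinized, stained with a mammalian Live/Dead viability/cytotoxicity kit and analyzed by flow cytometry. Wilcoxon exact test.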

Data set [6] can be described thus: Cytotoxicity against mouse peritoneal macrophages assessed as live cells at 50 uM by calcein AM assay. The class given is cell-based, Peritoneal macrophage cell. The conditions noted are these: read-out: Activity. A digest of the protocol:
as §2

Data set [7] deals with J774.A1. Description: Drug uptake in mouse J774A1 cells assessed as total peptide concentration at 50 uM after 5 hrs at 37 degC by HPLC analysis. The class given is ADME, cell-based. The conditions noted are these: j774.a1, 5 h. A digest of the protocol:
(§3)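 J774A.1 cells were seeded at 300,000 per well and allowed to adhere for 24 h at 37°C in 5% CO2. Medium was replaced with DMEM containing unlabeled peptide, and cells were held at 37°C or 4°C. After three washes in ice-cold PBS, cells were lysed in NP-40 buffer and debris spun out. Reverse-phase HPLC was read at 280 nm. Peaks at 17.5 and 17.75 min were integrated against a standard curve. Intracellular mM was calculated from 300,000 cells at 1 pl each, using monomer mass.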

Data set [8] in a line: Drug uptake in mouse peritoneal macrophages assessed as total peptide concentration at 150 uM after 24 hrs at 37 degC by HPLC analysis. In kind it is ADME, cell-based. The conditions noted are these: peritoneal macrophage cell. The method, boiled down: (§4)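 Macrophages were elicited in 8–12-week-old female BALB/c mice with 4% thioglycolate i.p. and harvested by lavage 4 days later. Cells were seeded at 300,000 per well for 24 h, then given unlabeled peptide in DMEM for 24 h at 37°C. Lysates were run on reverse-phase HPLC at A280. Monomer (17.5 min) and dimer (17.75 min) peak areas were compared with a standard curve. Concentration assumed 1 pl per cell; values are means of three determinations.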

Data set [9] in a line: Drug uptake in mouse peritoneal macrophages assessed as total peptide concentration at 100 uM after 24 hrs at 37 degC by HPLC analysis. In kind it is ADME, cell-based. The conditions noted are these: peritoneal macrophage cell. The method, boiled down: as §4
Data set [10] deals with J774.A1. The experiment in a line: Drug uptake in mouse J774A1 cells assessed as dimer to monomer peptide ratio at 100 uM after 24 hrs at 37 degC by HPLC analysis. The class given is ADME, cell-based. The conditions noted are these: j774.a1, 24 h. A digest of the protocol: (§5)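 J774A.1 cells were incubated with unlabeled peptide for 5 or 24 h at 37°C or 4°C, washed in ice-cold PBS and lysed with NP-40 buffer. Lysates were run on reverse-phase HPLC with an acetonitrile/0.1% TFA gradient and A280 fractions. Monomer (~17.5 min) and dimer (~17.75 min) peak areas were compared against a standard curve. Intracellular mM was calculated using 300,000 cells and 1 pl/cell, with concentration expressed as monomer mass.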

In data set [11] the test system is J774.A1. The experiment in a line: Drug uptake in mouse J774A1 cells assessed as dimer to monomer peptide ratio at 50 uM after 24 hrs at 37 degC by HPLC analysis. In kind it is ADME, cell-based. The conditions noted are these: j774.a1, 24 h. The method, boiled down:
as §5

Data set [12] concerns J774.A1. The experiment in a line: Drug uptake in mouse J774A1 cells assessed as total peptide concentration at 150 uM after 24 hrs at 37 degC by HPLC analysis. In kind it is ADME, cell-based. The conditions noted are these: j774.a1, 24 h. The method, boiled down:
as §5

For data set [13], the system named is J774.A1. Description: Drug uptake in mouse J774A1 cells assessed as total peptide concentration at 100 uM after 24 hrs at 37 degC by HPLC analysis. The class given is ADME, cell-based. The conditions noted are these: j774.a1, 24 h. The method, boiled down: as §5
The test system of data set [14] is J774.A1. Description: Drug uptake in mouse J774A1 cells assessed as total peptide concentration at 50 uM after 24 hrs at 37 degC by HPLC analysis. In kind it is ADME, cell-based. The conditions noted are these: j774.a1, 24 h. The method, boiled down: as §3
Data set [15] deals with J774.A1. Description: Drug uptake in mouse J774A1 cells assessed as total peptide concentration at 150 uM after 5 hrs at 37 degC by HPLC analysis. The conditions noted are these: j774.a1, 5 h. The class given is ADME, cell-based. A digest of the protocol: as §3
The test system of data set [16] is J774.A1. The experiment in a line: Drug uptake in mouse J774A1 cells assessed as dimer to monomer peptide ratio at 100 uM after 5 hrs at 37 degC by HPLC analysis. In kind it is ADME, cell-based. The conditions noted are these: j774.a1, 5 h. A digest of the protocol: as §5
Data set [17] relates to J774.A1. Description: Drug uptake in mouse J774A1 cells assessed as total peptide concentration at 100 uM after 5 hrs at 4 degC by HPLC analysis. The class given is ADME, cell-based. The conditions noted are these: j774.a1, 5 h. The method, boiled down: as §5
In data set [18] the test system is J774.A1. The experiment in a line: Drug uptake in mouse J774A1 cells assessed as total peptide concentration at 150 uM after 5 hrs at 4 degC by HPLC analysis. The class given is ADME, cell-based. The conditions noted are these: j774.a1, 5 h. A digest of the protocol:
as §3

The test system of data set [19] is J774.A1. Description: Drug uptake in mouse J774A1 cells assessed as dimer to monomer peptide ratio at 100 uM after 5 hrs at 4 degC by HPLC analysis. The class given is ADME, cell-based. The conditions noted are these: j774.a1, 5 h. A digest of the protocol: as §5
The subject of data set [20] is Salmonella typhimurium. The experiment in a line: Antibacterial activity against 1 MOI Salmonella enterica subsp. enterica serovar Typhimurium infected in mouse J774A1 cells assessed as reduction in bacterial growth at 2.5 times MIC. In kind it is functional, organism-based. The conditions noted are these: J774.A1. The method, boiled down: (§6)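 J774A.1 cells or thioglycolate-elicited BALB/c peritoneal macrophages seeded at 200,000/well, overnight 37°C 5% CO2; infected with GFP strain SDT1416, 1 h invasion, washed, 1 h in DMEM with 15 μg/ml gentamicin. Then fresh DMEM plus 15 μg/ml gentamicin with or without peptide (DMSO vehicle) for 24 h at 37°C; macrophages lysed with 1% Triton X-100, plated on LB agar for CFU.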

Data set [21] relates to Salmonella typhimurium. Description: Antibacterial activity against 1 MOI Salmonella enterica subsp. enterica serovar Typhimurium infected in mouse J774A1 cells assessed as fold reduction in bacterial growth at 100 uM after 24 hrs. In kind it is functional, J774.A1. A digest of the protocol:
as §6

Data set [22] relates to J774.A1. Description: Drug uptake in mouse J774A.1 cells assessed as total peptide concentration at 150 uM after 24 hrs at 4 degC by HPLC analysis. The conditions noted are these: J774A.1, 24 h.
In data set [23] the test system is J774.A1. Description: Drug uptake in mouse J774A.1 cells assessed as dimer to monomer peptide ratio at 100 uM after 24 hrs at 4 degC by HPLC analysis. The conditions noted are these: J774A.1, 24 h.
The test system of data set [24] is J774.A1. Description: Drug uptake in mouse J774A1 cells at 10 uM after 5 hrs in presence of 100 nM wortmannii PI3K inhibitor by confocal laser microscopy. The conditions noted are these: j774.a1, 5 h.

Regarding `N=C(N)NCCC[C@@H](NC(=O)[C@@H](CS)NC(=O)[C@@H](Cc1ccc(O)cc1)NC(=O)[C@@H](Cc1c[nH]c2ccccc12)NC(=O)[C@@H](CCCNC(=N)N)NC(=O)[C@H](N)Cc1c[nH]c2ccccc12)C(=O)O`, the Activity worked out at 8.5% with Salmonella typhimurium [1]; 45.2% with Salmonella typhimurium [2]; 16.5% in the data set on Salmonella typhimurium [3]; 28.4% in the data set on Salmonella typhimurium [4]; 4.3% in the data set with J774.A1 [5]. Besides, the viability at 50 µM in [6] is 94.2%. Moreover, the Drug uptake in the data set with J774.A1 [7] came out at 0.9 mM; in data set [8], 24.8 mM; in data set [9], 7.4 mM; with J774.A1 [12], 30.1 mM; in the data set on J774.A1 [13], 16.9 mM; in the data set with J774.A1 [14], 1.4 mM. Further, the Drug uptake in the data set on J774.A1 [15] is reported as 28.9 mM; in the data set with J774.A1 [17], 7.7 mM; with J774.A1 [18], 15.8 mM; in the data set with J774.A1 [22], 47.7 mM; in the data set with J774.A1 [24], “Not Active”. Besides, the Ratio with J774.A1 [10] is on record as 2.9; in the data set with J774.A1 [11], 1.7; in the data set with J774.A1 [16], 2.6; with J774.A1 [19] it was 2.7; in the data set on J774.A1 [23], 11.5. The outcome in the data set with Salmonella typhimurium [20] was Active. In the data set on Salmonella typhimurium [21], the fold change (FC) is greater than 100.
